{"source": "paper PMC11812941", "about": "(CPT: Pharmacometrics & Systems Pharmacology, 2024)", "key": {"[1]": {"tested_on": "patients with GA secondary to AMD (GA lesion area, study eye)", "test": "Dose-response model of GA lesion area, pooled FILLY, OAKS and DERBY data", "type": "in vivo, human", "details": "point estimate", "outline": "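Study eyes were randomized 2:2:1:1 to a 100 μL intravitreal injection of test compound 15 mg monthly or EOM, or sham monthly or EOM, for ≤24 months. GA lesion area was measured by fundus autofluorescence. A linear-with-time disease progression model with covariates was built from sham and untreated fellow eyes. Step-function drug effects per regimen were fitted in NONMEM.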"}, "[2]": {"test": "Prevalence of serum antidrug antibodies in FILLY, OAKS and DERBY", "type": "in vivo, human", "details": "detectable at baseline or at any time during the study"}, "[3]": {"details": "cited from earlier work"}, "[4]": {"details": "cited from earlier work", "remark": "listed apart in the source"}, "[5]": {"tested_on": "patients with GA secondary to AMD (GA lesion area)", "details": "phase II FILLY, cited from earlier work"}, "[6]": {"tested_on": "patients with GA secondary to AMD (GA lesion area)", "details": "phase III OAKS and DERBY combined, cited from earlier work"}}, "note": "Where two headings read alike, the source gives them in different places."}
{"substance": "pegcetacoplan", "values": [{"measurement": "model-predicted rate of disease progression (GA lesion growth rate) relative to sham", "setting": "[1]; pegcetacoplan 15 mg intravitreal EOM, 95% CI 0.78, 0.87", "result": 0.83, "unit": "fold"}, {"measurement": "model-predicted rate of disease progression (GA lesion growth rate) relative to sham", "setting": "[1]; pegcetacoplan 15 mg intravitreal monthly, 95% CI 0.75, 0.84", "result": 0.80, "unit": "fold"}, {"measurement": "prevalence of serum antidrug antibodies against the PEG moiety", "setting": "[2]", "result": 67, "unit": "%"}, {"measurement": "prevalence of serum antidrug antibodies against the peptide moiety", "setting": "[2]", "result": 5, "unit": "%"}, {"measurement": "model-predicted steady-state serum maximal concentration, geometric mean", "setting": "[3]; patients with GA, 15 mg intravitreal EOM, CV 58.1%", "result": 1.5, "unit": "µg/mL"}, {"measurement": "accumulation from first dose to steady-state, ratio of geometric mean exposure", "setting": "[3]; serum or vitreous humor", "result": "1.10–1.50"}, {"measurement": "average exposure relative to reference body weight 70 kg", "setting": "[4]; 5th percentile of body weight (53 kg), higher, 90% CI 1.16-1.23", "result": 1.20, "unit": "fold"}, {"measurement": "average exposure relative to reference body weight 70 kg", "setting": "[4]; 95th percentile of body weight (94 kg), lower, 90% CI 0.800-0.853", "result": 0.827, "unit": "fold"}, {"measurement": "effective elimination half-life, median (interquartile range)", "setting": "[4]; patients with paroxysmal nocturnal hemoglobinuria", "result": "8.6 (6.9–11.0) days"}, {"measurement": "clearance, predicted geometric mean", "setting": "[4]; population PK model, 11 clinical studies, CV 30%", "result": 0.36, "unit": "L/day"}, {"measurement": "reduction in GA lesion area growth compared with sham treatment", "setting": "[5]; EOM", "result": 20, "unit": "%"}, {"measurement": "reduction in GA lesion area growth compared with sham treatment", "setting": "[5]; monthly", "result": 29, "unit": "%"}, {"measurement": "reduction in GA lesion area growth compared with sham treatment", "setting": "[6]; EOM", "result": 24, "unit": "%"}, {"measurement": "reduction in GA lesion area growth compared with sham treatment", "setting": "[6]; monthly", "result": 30, "unit": "%"}]}
